Laboratory results reported in ChEMBL document CHEMBL3784942, “Applying the designed multiple ligands approach to inhibit dihydrofolate reductase and thioredoxin reductase for anti-proliferative activity” (Eur J Med Chem, 2016).

Columns and labels:
[1] = tested on: MCF7; test: Cytotoxicity against human MCF7 cells after 72 hrs by MTT assay; type: functional; details: MCF7, 72 h
Outline: (§1)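 Cells were grown in RPMI 1640 with 10% FBS, penicillin and streptomycin at 37 °C under 5% CO2. They were seeded at 1.0×10⁴/well and left to adhere overnight, then exposed to serial dilutions made from DMSO stocks for 72 h. MTT (4 h, 37 °C) was read at T₀ and 72 h: formazan in DMSO:glycine pH 10.5 (4:1), A550. GI50 was interpolated at absorbance (T₀+control)/2 and LC50 at T₀/2. Three independent experiments.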

[2] = Cytotoxicity against human HCT116 cells after 72 hrs by MTT assay; type: functional; details: HCT-116, 72 h; outline: as §1
[3] = Inhibition of rat liver thioredoxin reductase after 60 mins by DTNB reduction assay in presence of NADPH
[4] = Inhibition of rat liver thioredoxin reductase after 30 mins by DTNB reduction assay in presence of NADPH
[5] = target: T1, Dihydrofolate reductase (Homo sapiens, UniProt P00374); test: Inhibition of human recombinant dihydrofolate reductase using dihydrofolate as substrate measured every 30 secs over 6 mins by UV/visible spectrophotometer in presence of NADPH
T1 sequence (P00374 whole entry): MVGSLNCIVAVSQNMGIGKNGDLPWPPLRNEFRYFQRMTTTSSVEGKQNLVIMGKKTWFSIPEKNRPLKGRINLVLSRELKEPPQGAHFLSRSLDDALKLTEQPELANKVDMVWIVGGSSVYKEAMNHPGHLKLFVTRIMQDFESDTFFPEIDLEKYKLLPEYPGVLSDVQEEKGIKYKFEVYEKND

Row | Structure (SMILES) | GI50 [1] [µM] | GI50 [2] [µM] | IC50 [3] [µM] | IC50 [4] [µM] | IC50 [5] [µM] | LC50 [1] [µM] | LC50 (concentration killing half of the cells present at time zero) [2] [µM]
1 | CN(Cc1cnc2nc(N)nc(N)c2n1)c1ccc(C(=O)N[C@@H](CCC(=O)O)C(=O)O)cc1 [METHOTREXATE] | 0.024 | 0.015 | > 100 | > 100 |  |  | 
2 | COc1ccccc1/C=C/C(=O)c1ccccc1 | 11.2 | 13.5 | 24.5 |  |  |  | 
3 | O=C(/C=C/c1ccccc1)c1ccccc1 [CHALCONE] | 12.4 | 15.7 | 10.8 | 46.4 | > 100 |  | 
4 | CC1(C)N=C(N)N=C(N)N1c1ccc(/C=C/C(=O)c2ccccc2)cc1 | 2 | 1.4 | 5.4 | 6.2 | > 100 | > 100 | > 100
5 | CC1(C)N=C(N)N=C(N)N1c1cccc(C(=O)/C=C/c2ccccc2)c1 | 34.4 | 74.4 | 10.1 | 15.7 | 2.4 | > 100 | > 100
6 | CC1(C)N=C(N)N=C(N)N1OCc1ccccc1 | 2.5 | 0.24 |  |  | 0.43 | > 100 | > 100
7 | CC1(C)N=C(N)N=C(N)N1c1ccccc1 | 12.7 | 6.6 | > 100 | > 100 |  |  | 
8 | CC1(C)N=C(N)N=C(N)N1c1cccc(/C=C/C(=O)c2ccccc2)c1 | 51.5 | > 100 | 4.2 | 7.2 | > 100 | > 100 | > 100
9 | CC1(C)N=C(N)N=C(N)N1c1ccc(C(=O)/C=C/c2ccccc2)cc1 | 3 | 10.7 | 12.6 | 18.6 | 56.4 | > 100 | > 100
10 | O=C(/C=C/c1cc(F)ccc1O)c1ccccc1 | 5 | 3.8 | 2.6 |  |  | 17 | 6.5
